In ChEMBL document CHEMBL2086265, “Design of inhibitors of Helicobacter pylori glutamate racemase as selective antibacterial agents: incorporation of imidazoles onto a core pyrazolopyrimidinedione scaffold to improve bioavailabilty” (Bioorg Med Chem Lett, 2012):
In brackets after ≈: the same amount, converted by molar mass.

Legend:
[1] = Oral bioavailability in mouse at 40 mg/kg; format: ADME, organism-based; settings: in vivo
Helicobacter pylori [2] = assay: Antibacterial activity against Helicobacter pylori infected in mouse assessed as log reduction CFU at 40 mg/kg administered QID for 2 days relative to untreated control
Helicobacter pylori [3] = assay: Antibacterial activity against wild type Helicobacter pylori 055; format: functional
[4] = Dissociation constant, pKa of the compound; format: physicochemical
[5] = Clearance in mouse at 5 mg/kg, iv and 40 mg/kg, po; format: ADME, organism-based; settings: in vivo
Glutamate racemase = molecular target: T1, Glutamate racemase (Helicobacter pylori J99, UniProt Q9ZLT0); assay: Inhibition of Helicobacter pylori J99 glutamate racemase
T1 sequence (Q9ZLT0 whole entry): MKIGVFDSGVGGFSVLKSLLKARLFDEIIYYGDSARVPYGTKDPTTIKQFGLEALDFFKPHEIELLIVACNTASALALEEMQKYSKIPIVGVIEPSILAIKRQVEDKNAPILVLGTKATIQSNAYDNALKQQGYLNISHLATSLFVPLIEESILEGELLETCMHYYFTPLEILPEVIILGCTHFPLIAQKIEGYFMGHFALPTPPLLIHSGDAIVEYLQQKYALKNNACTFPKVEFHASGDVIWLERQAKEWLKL
Outline: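 The racemase was expressed from the murI gene of H. pylori J99 chromosomal DNA. IC50 was taken as the mean of duplicate determinations, using a method cited from earlier work.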

Helicobacter pylori [6] = assay: Antibacterial activity against AcrAB-TolC efflux pump-dificient Helicobacter pylori; format: functional
[7] = Intrinsic clearance in human liver microsomes at 2 uM assessed per mg of protein; format: ADME, Microsome; settings: read-out: CLH
[8] = Half life in mouse at 5 mg/kg, iv and 40 mg/kg, po; format: ADME, organism-based; settings: in vivo
[9] = Intrinsic clearance in mouse liver microsomes at 2 uM assessed per mg of protein; format: ADME, Microsome; settings: read-out: CLH
[10] = Plasma protein binding in mouse at 10 uM after 16 hrs by Dianorm method; format: ADME, cell-free; settings: read-out: PPB (converted)
[11] = Volume of distribution at steady state in mouse at 5 mg/kg, iv and 40 mg/kg, po; format: ADME, organism-based; settings: in vivo, read-out: Vdss
Helicobacter pylori [12] = assay: Ratio of MIC for wild type Helicobacter pylori 055 to MIC for AcrAB-TolC efflux pump-dificient Helicobacter pylori
Helicobacter pylori [13] = assay: Antibacterial activity against Helicobacter pylori infected in mouse assessed as log reduction CFU at 10 mg/kg administered BID for 2 days relative to untreated control; format: functional
[14] = Inhibition of Staphylococcus aureus MurI
[15] = Inhibition of Enterococcus faecalis MurI
[16] = Inhibition of Escherichia coli MurI
[17] = Plasma protein binding in mouse; format: ADME, cell-free; settings: read-out: PPB (converted)
Outline: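 Plasma protein binding in mouse plasma used a […] compound solution in a dialysis plasma well, incubated at 37 °C for 16 h. Free fraction came from the ratio of drug in buffer to drug in buffer plus plasma wells, both quantified by LC/MS.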

| SMILES | bioavailability [1] [%] | FC (Helicobacter pylori [2]) | MIC (Helicobacter pylori [3]) [µg/mL] | pKa [4] | clearance [5] [mL/min/kg] | IC50 (Glutamate racemase) [µM] | MIC (Helicobacter pylori [6]) [µg/mL] | microsomal CLint at 2 µM [7] [µL/min/mg] | half-life [8] [h] | microsomal CLint at 2 µM [9] [µL/min/mg] | fraction unbound at 16 h, 10 µM [10] | Vd [11] [L/kg] | Ratio (Helicobacter pylori [12]) | FC (Helicobacter pylori [13]) | IC50 [14] [µM] | IC50 [15] [µM] | IC50 [16] [µM] | fraction unbound [17] |
| --- | --- | --- | --- | --- | --- | --- | --- | --- | --- | --- | --- | --- | --- | --- | --- | --- | --- | --- |
| C#CCn1c(=O)c2c(-c3cncn3C)n(Cc3ccnc4ccc(Cl)cc34)nc2n(CC2CC2)c1=O | 100 | 1 | 2 (≈ 4 µM) | 7.2 | 20 | 0.024 | 0.5 (≈ 1 µM) | < 14 | 2.1 | 18 | 0.96 | 3.6 | – | – | – | – | – | – |
| Cn1cncc1-c1c2c(=O)n(C)c(=O)n(CC3CC3)c2nn1Cc1ccnc2ccc(Cl)cc12 | 76 | – | 2 (≈ 4.2 µM) | – | 14 | 0.041 | 0.25 (≈ 0.525 µM) | < 17 | 0.7 | 21 | > 0.969 | 1.2 | – | – | – | – | – | – |
| Cn1cncc1-c1c2c(=O)n(CC3CC3)c(=O)n(CC3CC3)c2nn1Cc1ccnc2ccc(Cl)cc12 | – | – | 2 (≈ 3.88 µM) | – | – | 0.069 | 0.9 (≈ 1.74 µM) | < 14 | – | 44 | – | – | <=2 | – | – | – | – | – |
| CC(C)n1c(=O)c2c(-c3cncn3C)n(Cc3ccnc4ccc(Cl)cc34)nc2n(CC2CC2)c1=O | – | – | 16 (≈ 31.7 µM) | – | – | 0.22 | 16 (≈ 31.7 µM) | 53 | – | 51 | – | – | <=2 | – | – | – | – | – |
| C#CC(C)n1c(=O)c2c(-c3cncn3C)n(Cc3ccnc4ccc(Cl)cc34)nc2n(CC2CC2)c1=O (stereo not given) | – | – | 8 (≈ 15.6 µM) | – | – | 0.46 | 8 (≈ 15.6 µM) | 21 | – | 65 | – | – | <=2 | – | – | – | – | – |
| C#CCn1c(=O)c2c(-c3cc(C#N)cn3C)n(Cc3ccnc4ccc(Cl)cc34)nc2n(CC2CC2)c1=O | – | – | 0.75 (≈ 1.43 µM) | – | – | 0.028 | 0.3 (≈ 0.573 µM) | < 14 | – | 16 | – | – | <=2 | – | – | – | – | – |
| CCn1c(=O)c2c(-c3cc(C#N)cn3C)n(Cc3ccnc4ccc(Cl)cc34)nc2n(CC2CC2)c1=O | – | – | 0.75 (≈ 1.46 µM) | – | – | 0.07 | 0.6 (≈ 1.17 µM) | 25 | – | 17 | – | – | <=2 | – | – | – | – | – |
| C=CCn1c(=O)c2c(-c3cc(C#N)cn3C)n(Cc3ccnc4ccc(Cl)cc34)nc2n(CC2CC2)c1=O | – | – | 1.5 (≈ 2.85 µM) | – | – | 0.07 | 1 (≈ 1.9 µM) | 33 | – | 76 | – | – | <=2 | – | – | – | – | – |
| CC#CCn1c(=O)c2c(-c3cc(C#N)cn3C)n(Cc3ccnc4ccc(Cl)cc34)nc2n(CC2CC2)c1=O | – | – | 2 (≈ 3.72 µM) | – | – | 0.074 | 2 (≈ 3.72 µM) | 99 | – | > 100 | – | – | <=2 | – | – | – | – | – |
| C#CC(C)n1c(=O)c2c(-c3cc(C#N)cn3C)n(Cc3ccnc4ccc(Cl)cc34)nc2n(CC2CC2)c1=O (stereo not given) | – | – | 2 (≈ 3.72 µM) | – | – | 0.16 | 8 (≈ 14.9 µM) | 91 | – | > 100 | – | – | <=2 | – | – | – | – | – |
| CC(C)n1c(=O)c2c(-c3cc(C#N)cn3C)n(Cc3ccnc4ccc(Cl)cc34)nc2n(CC2CC2)c1=O | – | – | 4 (≈ 7.58 µM) | – | – | 0.24 | 8 (≈ 15.2 µM) | 26 | – | > 100 | – | – | <=2 | – | – | – | – | – |
| C#CCn1c(=O)c2c(-c3nc(C#N)cn3C)n(Cc3ccnc4ccc(Cl)cc34)nc2n(CC2CC2)c1=O | – | – | 1 (≈ 1.9 µM) | – | – | 0.089 | 2 (≈ 3.81 µM) | < 14 | – | 28 | – | – | <=2 | – | – | – | – | – |
| CCn1c(=O)c2c(-c3nc(C#N)cn3C)n(Cc3ccnc4ccc(Cl)cc34)nc2n(CC2CC2)c1=O | – | – | 2 (≈ 3.88 µM) | – | – | 0.18 | 2 (≈ 3.88 µM) | 51 | – | < 14 | – | – | <=2 | – | – | – | – | – |
| C=CCn1c(=O)c2c(-c3nc(C#N)cn3C)n(Cc3ccnc4ccc(Cl)cc34)nc2n(CC2CC2)c1=O | – | – | 2 (≈ 3.8 µM) | – | – | 0.25 | 4 (≈ 7.59 µM) | > 100 | – | > 100 | – | – | <=2 | – | – | – | – | – |
| COc1c(N2CCO[C@@H](CN(C)C)C2)c(F)cc2c(=O)c(C(=O)O)cn(C3CC3)c12 | – | – | – | – | – | – | – | – | – | – | – | – | – | 5 | – | – | – | – |
| Cn1cc(C#N)cc1-c1c2c(=O)n(C)c(=O)n(CC3CC3)c2nn1Cc1ccnc2ccc(Cl)cc12 | – | – | 0.5 (≈ 1 µM) | – | – | 0.025 | 0.8 (≈ 1.6 µM) | 14 | – | 50 | – | – | <=2 | – | > 400 | > 400 | > 400 | – |
| CC(C)Cn1c(=O)n(C)c(=O)c2c(-c3ccncc3)n(Cc3cccc4ccccc34)nc21 | – | – | – | – | – | – | – | – | – | – | – | – | – | – | > 400 | > 400 | > 400 | – |
| Cn1cc(S(C)(=O)=O)cc1-c1c2c(=O)n(C)c(=O)n(CC3CC3)c2nn1Cc1ccnc2ccc(Cl)cc12 | 13 | – | 2 (≈ 3.62 µM) | – | 15 | 0.034 | – | – | – | – | – | – | – | – | > 400 | > 400 | > 400 | 0.03 |
